Measured values collected from several papers.
FLT3 D835V: Receptor-type tyrosine-protein kinase FLT3 (FLT3, Homo sapiens, UniProt P36888, D835V)
FLT3 R834Q: Receptor-type tyrosine-protein kinase FLT3 (FLT3, Homo sapiens, UniProt P36888, R834Q)
FLT3 K663Q: Receptor-type tyrosine-protein kinase FLT3 (FLT3, Homo sapiens, UniProt P36888, K663Q)
FLT3 N841I: Receptor-type tyrosine-protein kinase FLT3 (FLT3, Homo sapiens, UniProt P36888, N841I)
FLT3 autoinhibited: Receptor-type tyrosine-protein kinase FLT3, autoinhibited (FLT3, Homo sapiens, UniProt P36888)
FLT3: Receptor-type tyrosine-protein kinase FLT3 (FLT3, Homo sapiens, UniProt P36888)
FLT3 D835H: Receptor-type tyrosine-protein kinase FLT3 (FLT3, Homo sapiens, UniProt P36888, D835H)

| Compound | target | assay | setting | remaining binding |
| --- | --- | --- | --- | --- |
| O=C(c1ccc(Nc2nccc(-c3cc4ccccc4s3)n2)cc1)N1CCC(N2CCCC2)CC1 | FLT3 D835V | binding, competition with immobilised ligand | 1 µM | 3.1% |
| O=C(NCCCC1CCCCC1)c1ccc(CNC(=O)c2cnn(-c3ccccc3)c2C(F)(F)F)cc1 | FLT3 R834Q | cell-free assay, competition with immobilised ligand | 0.1 µM | 100% |
| CNC(=O)[C@@H]1CC[C@@H](n2c(-c3ccc4cnccc4c3)nc3ccc(C(=O)NCc4cccc(C(N)=O)c4)cc32)C1 | FLT3 K663Q | binding, competition with immobilised ligand | 1 µM | 99% |
| Cc1cnc(Nc2ccc(C(=O)N3CCC(N4CCCC4)CC3)cc2)nc1-c1cc2ccccc2s1 | Receptor-type tyrosine-protein kinase FLT3 (FLT3, Homo sapiens, UniProt P36888, D835V/ITD) | binding, competition with immobilised ligand | 1 µM | 0.9% |
| C[C@@H](c1ccc(-n2cnc3c(N)ncnc32)cc1)N1CCc2nn(C)c(Cc3ccccc3)c2C1=O | FLT3 N841I | binding, competition with immobilised ligand | 0.1 µM | 97% |
| O=C(Nc1ccc(Oc2ccc(F)cc2)cc1)N1CCc2ncccc2[C@H]1c1ccc(F)cc1 | FLT3 autoinhibited | cell-free assay, competition with immobilised ligand | 1 µM | 100% |
| COc1ncc2cc3ccccc3nc2c1C#N | Receptor-type tyrosine-protein kinase FLT3 (FLT3, Homo sapiens, UniProt P36888, ITD) | cell-free assay, competition with immobilised ligand | 5 µM | 94% |
| CN1CCN(c2ccc(Nc3nccc(-c4cccc([N+](=O)[O-])c4)n3)cc2C(F)(F)F)CC1 | FLT3 D835V | binding | 10 µM | 0% |
| c1cncc(-c2cccc(Nc3nccc(NC4CCCCC4)n3)c2)c1 | FLT3 R834Q | binding, competition with immobilised ligand | 10 µM | 5.5% |
| CN(CCCC(F)(F)F)c1nccc(-c2cnn3ncccc23)n1 | FLT3 K663Q | binding | 1 µM | 88% |
| COc1cnc(Nc2cccc(S(N)(=O)=O)c2)nc1N1CCN(c2ccccc2)C(=O)C1 | FLT3 N841I | binding, competition with immobilised ligand | 1 µM | 96% |
| O=C(NCC1CCOCC1)c1n[nH]cc1NC(=O)c1c(F)cccc1F | FLT3 | binding, competition with immobilised ligand | 1 µM | 92% |
| N#Cc1ccccc1CSc1nnc2c(n1)[nH]c1ccccc12 | FLT3 | binding, competition with immobilised ligand | 10 µM | 84% |
| O=C(NCCCN1CCOCC1)c1ccc(Nc2ncc(Cl)c(-c3ccc(Cl)s3)n2)cc1 | FLT3 K663Q | binding, competition with immobilised ligand | 1 µM | 2% |
| COc1cnc(Nc2cccc(S(N)(=O)=O)c2)nc1N1CCN(c2ccccc2)CC1 | FLT3 K663Q | binding, competition with immobilised ligand | 1 µM | 36% |
| C=CC(=O)N1CCC(C(=O)NCC(=O)N2CCN(c3nc(-c4cnc(N)nc4C(F)F)nc(N4CCOCC4)n3)CC2)CC1 | FLT3 D835H | binding, competition with immobilised ligand | 1 µM | 100% |
| C[C@@H]1CCN(c2nccc(-c3cnn4ncccc34)n2)C1 | FLT3 | binding | 1 µM | 100% |
| CCN1CCN(Cc2ccc(C(=O)Nc3ccc(C)c(Oc4ccc5c(c4)CC(=O)N5)c3)cc2C(F)(F)F)CC1 | FLT3 K663Q | binding, competition with immobilised ligand | 1 µM | 45% |

| Compound | target | assay | setting | remaining binding |
| --- | --- | --- | --- | --- |
| N[C@H]1CCN(c2nccc(-c3cnn4ncccc34)n2)C1 | FLT3 K663Q | binding | 1 µM | 100% |
| O=C(c1ccc(Nc2ncc(Cl)c(-c3cc4ccccc4s3)n2)cc1)N1CCC(N2CCCC2)CC1 | FLT3 D835V | binding, competition with immobilised ligand | 1 µM | 1.3% |
| CN1CCN(c2ccc(Nc3nccc(-c4ccccc4)n3)cc2C(F)(F)F)CC1 | FLT3 D835H | binding | 10 µM | 0.2% |
| O=C(Nc1c[nH]nc1C(=O)NC1CCNCC1)c1cc(F)cc(F)c1 | FLT3 K663Q | binding, competition with immobilised ligand | 1 µM | 96% |
| CC1CCCN1c1nccc(-c2cnn3ncccc23)n1 (stereo not drawn) | FLT3 N841I | binding | 1 µM | 75% |
| COc1cc(-c2cn(C3CCc4ccccc4N(CC(F)(F)F)C3=O)nn2)ccc1-n1ccc(C)n1 (stereo not drawn) | FLT3 | cell-free assay, competition with immobilised ligand | 1 µM | 85% |
| F[C@@H]1CCN(c2nccc(-c3cnn4ncccc34)n2)C1 | FLT3 autoinhibited | binding | 1 µM | 100% |
| COc1ccc2cc(OCC3(C(=O)O)CN(C(=O)c4ccc(F)cc4)C3)ccc2c1 | FLT3 R834Q | cell-free assay, competition with immobilised ligand | 1 µM | 100% |
| CN(C)c1nccc(-c2cnc3ncccn23)n1 | FLT3 autoinhibited | binding | 1 µM | 72% |
| O=C(c1ccc(Nc2ncc(Cl)c(-c3ccc(Cl)s3)n2)cc1)N1CCC(N2CCCC2)CC1 | FLT3 | binding, competition with immobilised ligand | 1 µM | 10% |
| NS(=O)(=O)c1cc(NC(=O)Cc2ccccc2)ccc1Oc1cccc(Cl)c1 | FLT3 K663Q | cell-free assay, competition with immobilised ligand | 1 µM | 99% |
| COc1ccnn2ncc(-c3ccnc(N(C)C)n3)c12 | FLT3 D835V | binding | 1 µM | 81% |
| c1ccc(N2CCN(Cc3nc4ccccc4[nH]3)CC2)nc1 | FLT3 | binding, competition with immobilised ligand | 1 µM | 100% |
| Nc1ncc2c(n1)-c1c([nH]c3ccc(C#CC4CC4)cc13)CCCC2 | FLT3 | binding, competition with immobilised ligand | 1 µM | 96% |
| CNC(=O)Nc1ccc2c(c1)[C@@]1(CC2)OC(=O)N(CC(=O)N(Cc2ccc(F)cc2)[C@@H](C)C(F)(F)F)C1=O | FLT3 D835V | cell-free assay, competition with immobilised ligand | 1 µM | 81% |
| O=C(NCCCN1CCOCC1)c1ccc(Nc2nccc(-c3cc4ccccc4s3)n2)cc1 | FLT3 D835H | binding, competition with immobilised ligand | 1 µM | 30% |
| Cc1c(NC(=O)c2cc(C(N)=O)nc3cc(F)ccc23)c(C(F)(F)F)nn1Cc1ccc(C(C)(C)C)cc1 | FLT3 R834Q | cell-free assay, competition with immobilised ligand | 1 µM | 100% |
| c1cnn2ncc(-c3ccnc(N4CCC45COC5)n3)c2c1 | FLT3 D835H | binding | 1 µM | 64% |
